Source: PubChem BioAssay
Most compounds without a hit are left out; they make up all but 1.5% or so of the library.
Rad51 HR inh – Rad51 (human) homologous recombination inhibition | Q06609 | hRad51 DNA strand exchange, fluorescence dequenching | inhibition, % at 10 µM | 0.085% of 200,000 active | AID 1385;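 active means inhibition above 40% at the single screening dose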;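 further: 0% = DMSO control wells and 100% = blanks with heterologous ssDNA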
Target sequence (Q06609 whole entry, looked up): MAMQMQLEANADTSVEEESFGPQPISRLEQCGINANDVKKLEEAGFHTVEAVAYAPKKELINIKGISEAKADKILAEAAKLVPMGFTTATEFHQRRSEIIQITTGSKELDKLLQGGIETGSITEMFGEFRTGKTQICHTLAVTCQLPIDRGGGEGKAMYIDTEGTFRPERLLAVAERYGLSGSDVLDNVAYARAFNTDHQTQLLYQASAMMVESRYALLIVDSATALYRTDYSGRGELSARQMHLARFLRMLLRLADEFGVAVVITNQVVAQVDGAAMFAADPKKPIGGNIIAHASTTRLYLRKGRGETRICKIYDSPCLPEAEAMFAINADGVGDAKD
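Material: hRad51 filaments on single-stranded DNA; Reagent: Donor/quencher-labelled 47-bp dsDNA substrate; Compound: 10 µM final, single point; Schedule: 37 °C 15-min filament assembly, 30-min compound preincubation, 15-min exchange; Technique: FRET fluorescence, excitation 485 nm, emission 520 nm; Benchmarks: control wells and blank wells on each plate.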
TbHK1 inh – blocks Trypanosoma brucei hexokinase 1 activity. recombinant TbHK1, G6PDH-coupled NADH A340. inhibition, % at 10 µM. 0.11% of 220,000 active. AID 1430;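 active means inhibition of 50% or more in the single-dose primary screen; inactive means inhibition below 50%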
b-catenin transl – beta-catenin nuclear translocation modulation; AID 1665; 0.3% of 190,000 active; HeLa beta-catenin nuclear translocation, immunofluorescence imaging; nuclear translocation activity, % at 5 µM;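 active means nuclear translocation activity above 50% at 5 µM, with a well cell count of 50 or more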;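 further: per-cell ratio of nuclear to cytoplasmic median beta-catenin stain intensity; plate controls were DMSO negative control for no effect and GSK-3 inhibitor IX positive control for full effect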
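assay system = human HeLa cells, endogenous beta-catenin | times = compound treatment 24 h, 37°C, 5% CO2 | detection = Anti-beta-catenin immunofluorescence on PFA-fixed, Triton-permeabilized cells, DAPI nuclei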
MT stabilize HCS – stabilizes microtubules in HeLa cells | HeLa tubulin immunostaining HCS, 24 h; share of cells brighter than vehicle mean+2SD | % tubulin-high responders, % at 10 µM | 0.83% of 200,000 active | AID 2205;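 active means plate Z-score above 3 for both tubulin-high and condensed-nucleus cell shares, with cell loss under 80%, at 10 µM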;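 further: anti alpha tubulin signal scored within the nucleus-defined area of each cell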
Dynein cargo inh – blocks dynein driven cargo transport along microtubules | 3617.4 mouse cells, GR-EGFP nuclear translocation imaging; test concentration mostly 20 µM; stimulated with dexamethasone, 1 µM; active compounds read low | z-score, hits read low | 0.47% of 220,000 active;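 active means plate z-score of nuclear minus cytoplasmic receptor signal below a set negative limit, without overly bright fluorescence or cell loss, cut at about -3.5 in these data, passing the limit was not always enough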;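 further: z-score of nuclear minus cytoplasmic ring GR-EGFP intensity difference per well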
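Buffer or medium: Induction medium lacking tetracycline, stripped serum | Also added: Dexamethasone agonist, 1.0 µM final, for 30 min | Timing: 48 h induction, 1 h compound, 30 min dex at 37 °C | Detection: Formaldehyde fixation, Hoechst nuclear stain, 10x automated fluorescence imaging | Measure: Nuclear versus cytoplasmic GR-EGFP signal, averaged per well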
Numbers without * were called inactive; · = not tested or not shown.

SMILES	Rad51 HR inh	TbHK1 inh	b-catenin transl	MT stabilize HCS	Dynein cargo inh
COc1cc(C(=O)N/N=C(\C)c2ccc3c(c2)OCO3)cc(OC)c1OC	-1.6	-13.1	12.2	20.3*	0.125
COc1ccccc1NC(=O)/C(C#N)=C/C=C/c1ccco1	2.6	-21.4	61.3*	41.3*	-1.1
COc1ccc(C2=NOC(C(=O)NCc3cccs3)C2)cc1OC (stereo unspecified)	-7.8	-5.8	·	41.2*	0.439
COc1ccc(Nc2ncnc3scc(-c4ccc(OC)cc4)c23)cc1	-0.7	27.1	·	13.1*	-0.208
CCCCOc1ccc(NC(=O)C2OC3OC(C)(C)OC3C3OC(C)(C)OC23)cc1 (stereo unspecified)	4.1	37.9	-0.6	1.1	-0.582
O=C(O)CCSc1ccccn1	·	5.5	-1.7	3.0	-0.424
CC1CC(C)(C)Nc2ccc(OC(=O)c3ccco3)cc21 (stereo unspecified)	-4.5	-2.8	-0.3	2.4	-2.77
CN(C)C(=O)CCN1CCOCC1	2.8	3.3	-3.7	3.9	-0.511
O=S(=O)(c1ccc(Nc2ccc(-c3ccc4c(c3)OCCO4)nn2)cc1)N1CCCC1	-2.5	-13.5	·	12.1*	2.76
COc1ccc(/C=N/NC(=O)c2cc(OC)c(OC)c(OC)c2)cc1CN1CCc2cc(OC)c(OC)cc2C1C (stereo unspecified)	-11.3	-9.4	6.5	20.3*	0.458
NC(=O)c1c(NC(=O)CSc2nnc(-c3ccco3)n2-c2ccccc2)sc2c1CCC2	-4.2	-2.5	-0.3	23.4*	-0.403
COc1cc(C2=NOC(C(=O)NCc3cccs3)C2)cc(OC)c1OC (stereo unspecified)	-4.1	-3.5	·	26.8	0.0248
CCOC(=O)C1=C(C)NC2=C(C(=O)CC(c3cccs3)C2)C1c1cccs1 (stereo unspecified)	-3.1	-2.9	-3.1	18.3*	0.574
O=[N+]([O-])c1ccc(N=Nc2ccc(O)cc2O)cc1	6.1	0.2	·	22.0*	-0.563
Cc1ccc(S(=O)(=O)N2CCN(C)CC2)cc1-c1nnc2c3ccccc3c(C)nn12	3.0	-0.6	0.4	2.4	-0.782
COc1ccccc1-c1c(C)nn2c(N3CCC4(CC3)OCCO4)cc(C)nc12	1.5	-16.5	-0.5	2.9	0.113
COc1cc(OC)cc(C(=O)N/N=C/c2ccc(OC)c(COc3ccc(F)cc3)c2)c1	·	-10.2	212.7*	15.8	1.88
O=C(Nc1ccc2c(c1)OCO2)c1cc2nc(C3CC3)cc(C(F)(F)F)n2n1	-0.7	7.1	-1.6	3.2	0.105
CCOc1ccc(C(=O)NC(=S)Nc2ccccc2N2CCC(C)CC2)cc1[N+](=O)[O-]	2.8	-17.3	·	1.1	-0.452
Cc1cc(-n2c(C)cc(C(=O)CN3C(=O)NC4(CCCC4)C3=O)c2C)no1	-6.6	-0.7	-3.0	5.6	1.05
CCN(CC)c1ccc(/C=N/Nc2ccc(C)cc2)c(O)c1	0.6	-27.1	0.9	2.9	-0.0129
CO/N=C/C(=N\Nc1ccc(OC)cc1)C(=O)c1ccc(OC)cc1	-5.4	-5.5	·	53.5*	-0.495
Cc1ccc(N2CC(O)=C(c3nc4ccccc4c(=O)[nH]3)C2=N)cc1C	-34.2	0.1	0.1	2.6	1.62
Cc1cc(C(=O)CSc2nnc(NCc3ccccc3)s2)c(C)n1C	-5.5	-5.0	111.0*	46.4	-0.0181
CCCCc1c(O)nc(SCCC(=O)O)[nH]c1=O	2.7	-3.2	·	1.1	0.0488
SMILES	Rad51 HR inh	TbHK1 inh	b-catenin transl	MT stabilize HCS	Dynein cargo inh
CCOc1ccc(NCc2nnc(SCC(=O)Nc3cc(C)on3)n2-c2ccccc2OC)cc1	·	-1.3	0.6	23.6*	-0.208
O=C1CCCc2cc3c(cc21)CC1(C3)Cc2cc3c(cc2C1)C(=O)CCC3	2.9	-6.8	72.0*	·	-0.359
COc1ccc(S(=O)(=O)NN(C)c2nc(C(F)(F)F)nc3ccccc23)cc1	-1.9	-24.1	-1.8	24.9*	0.337
COc1ccc(C[C@H]2CN3C(=NC[C@H]3Cc3ccccc3)N2CCNC(=O)c2ccc(C)c(Br)c2)cc1	4.4	29.8	63.3*	·	-0.533
Cc1ccc2[nH]c(-c3ccccc3)cc(=O)c2c1	-10.3	-29.3	92.9*	43.0*	0.51
Cc1c(N=Cc2ccc(O)c(Br)c2)cccc1[N+](=O)[O-]	·	-29.3	1.6	2.8	0.384
CCN(CC)c1ccc(C(=O)n2cnc3ccccc32)cc1	-2.2	-20.8	6.4	22.2*	-0.761
COc1ccc(NS(=O)(=O)c2cc(N/C(=N\S(=O)(=O)c3ccccc3)c3ccc(F)cc3)ccc2Cl)cc1	4.3	14.3	·	12.4*	0.444
COc1ccc(C2CC(=O)CC(=O)C2n2cncn2)cc1 (stereo unspecified)	-5.4	5.0	-0.4	2.7	-0.831
CCN(CC)c1ccc2cc(-c3nc4ccccc4n3C)c(=O)oc2c1	3.3	-3.7	65.6*	29.2*	1.7
O=C1/C(=C/c2ccccc2)NC(=S)N1C(c1ccccc1)c1ccccc1	-1.0	-16.7	60.8*	35.8*	-0.434
Brc1ccc2c(c1)C(C1=NCCN1)c1ccccc1CS2 (stereo unspecified)	-5.5	4.3	50.7*	23.6	-0.256
O=C(NC(=S)NNS(=O)(=O)c1ccccc1)c1cccnc1	-1.6	5.3	-0.8	2.0	0.661
N#Cc1c(NC(=O)CSc2nnc(-c3ccco3)n2-c2ccccc2)sc2c1CCC2	·	6.2	-0.9	3.4	-0.666
Cc1cc(Cl)ccc1NC(=S)NCc1ccc(S(N)(=O)=O)cc1	-6.2	1.6	0.6	3.7	0.118
CC(C)CNC(=S)N1CCC(c2nc(-c3ccc(F)cc3)no2)CC1	-1.5	-2.2	0.4	2.1	-1.11
Cc1cccc2cc(COC(=O)C(C)C)c(=O)[nH]c12	-5.3	-18.0	-1.3	4.9	0.999
Cc1ccc(/C=C/C(=O)c2cc(Br)ccc2OC(=O)c2ccco2)cc1	-14.3	-6.2	0.1	1.9	-2.56
O=C(N/N=C/c1ccc(-c2ccccc2Cl)o1)c1ccccc1	17.4	-1.4	·	32.5*	-0.591
COc1ccc(OC)c(C2C3=C(COC3=O)Nc3cc4c(cc32)OCO4)c1 (stereo unspecified)	-10.3	-5.8	111.2*	10.2	0.63
COc1cc(OC)c(C2=NOC(C(=O)Nc3ccc4c(c3)OCO4)C2)cc1Cl (stereo unspecified)	-2.3	-1.6	-0.9	4.1	-0.531
O=C(N/N=C/c1ccc(Cl)cc1)c1n[nH]c2c1CCCC2	9.4	-16.3	99.9*	·	-0.203
CNc1ccc(Br)cc(C(=O)/C=C/c2cccc(OC)c2OC)c1=O	-16.1	-17.9	-0.9	4.4	-0.635
O=S(Cc1ccc(Cl)cc1)CC(O)(c1ccccc1)c1ccccc1 (stereo unspecified)	-0.7	4.5	-0.7	32.6*	0.748
O=C(O)Cc1cn(Cc2ccc(F)cc2)c2ccccc12	2.8	5.0	-0.2	2.1	-0.954
